ChEMBL document CHEMBL1158364, “Synthesis and pharmacological evaluation of 2(3H)-furanones and 2(3H)-pyrrolones, combining analgesic and anti-inflammatory properties with reduced gastrointestinal toxicity and lipid peroxidation” (Eur J Med Chem, 2009)

Assays:
Rattus norvegicus [1] = test: Antiinflammatory activity in Wistar rat assessed as inhibition of carrageenan-induced paw odema at 20 mg/kg, po pretreated 30 mins pre-carrageenan challenge measured after 2 hrs relative to control; type: functional
Procedure, shortened: (§1)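 Wistar rats of either sex, 180–200 g, six per group; vehicle 0.5% CMC given orally. […] in sterile 0.9% NaCl, 0.1 mL, injected sub-plantar into the right hind paw 30 min after dosing. Paw volume read by saline-displacement plethysmometer at 2 and 3 h. % inhibition = (Vc−Vt)/Vc × 100.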

Rattus norvegicus [2] = test: Antiinflammatory activity in Wistar rat assessed as inhibition of carrageenan-induced paw odema at 20 mg/kg, po pretreated 30 mins pre-carrageenan challenge measured after 3 hrs relative to control; type: functional; procedure, shortened: as §1
Mus musculus [3] = test: Central analgesic activity in Swiss albino mouse assessed as reaction time required to elicit thermal stimulus-induced hind paw licking at 20 mg/kg, po after 60 mins by Turner hotplate method; type: functional
Procedure, shortened: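 Swiss albino mice of either sex, 25–30 g, six per group. Compounds given orally in 1% CMC; controls received vehicle only. Hot plate held at 53 ± 0.5 °C. Reaction time is the interval from placement on the plate to hind-paw licking or jumping. Measured before dosing (0 min) and 1 h after oral dosing.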

Mus musculus [4] = test: Peripheral analgesic activity in Swiss albino mouse assessed as inhibition of acetic acid-induced writhing response at 20 mg/kg, po pretreated 1 hr before acetic acid challenge; type: functional; set-up: scale not given: the % may be the effect or the level left
Procedure, shortened: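 Swiss albino mice of either sex, 25–30 g, housed singly and habituated 30 min in the test cage. Compounds given orally in 1% CMC; controls received 1% CMC. One hour after dosing, 0.10 mL 1% acetic acid was given i.p. Writhes were counted over 30 min and % protection derived versus control.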

Rattus norvegicus [5] = test: Gastrointestinal toxicity in albino rat assessed ulcer index at 60 mg/kg, po after 17 hrs; type: organism-based; set-up: dose 60 mg/kg, route oral; conditions: in vivo
Procedure, shortened: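 Fasted albino rats (150–200 g; food, not water, withheld 24 h), groups of six, dosed orally at 60 mg/kg; controls got 1% methyl cellulose suspension. Normal diet for 17 h, then sacrifice. Stomach opened along greater curvature, washed, mucosa scored under magnifying glass (0.5 redness to 3.0 for >5 ulcers); severity index = treated group mean score minus control mean.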

Gastric mucosa = test: Inhibition of lipid peroxidation assessed as malondialdehyde level per mg of protein in gastric mucosa isolated from albino rat treated 60 mg/kg, po by UV spectrophotometry; type: functional
Procedure, shortened: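 After the ulcer scoring, gastric mucosa was scraped and homogenized in 1.8 mL ice-cold 1.15% KCl. Supernatant (1 mL) received 0.5 mL 30% TCA and 0.5 mL 0.8% TBA, then was heated 30 min at 80 °C. Tubes were chilled 10 min on ice and centrifuged 3000 rpm for 15 min before absorbance was read (TBARS/MDA, Ohkawa method).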

Compound	inhibition in vivo at 20 mg/kg (Rattus norvegicus [1])	inhibition in vivo at 20 mg/kg (Rattus norvegicus [2])	Activity (Mus musculus [3])	Activity (Mus musculus [4])	UI (Rattus norvegicus [5])	Activity (Gastric mucosa)
O=C1OC(c2ccc(Cl)cc2)=C/C1=C\c1ccc(Cl)cc1	40%	69.1%	12.67 s	44.57%	0.2	0.403 nmol/mg protein
O=C1/C(=C/c2ccc([N+](=O)[O-])cc2)C=C(c2ccc(Cl)cc2)N1Cc1ccccc1	12%	19.8%			0.4	0.403 nmol/mg protein
O=C1/C(=C/c2ccc(F)cc2)C=C(c2ccc(Cl)cc2)N1Cc1ccccc1	58.7%	89.5%	13.3 s	59.03%	0.2	0.401 nmol/mg protein
O=C1OC(c2ccc(Cl)cc2)=C/C1=C\c1ccccc1[N+](=O)[O-]	4%	18.5%			0.6	0.429 nmol/mg protein
CC(C)Cc1ccc(C(C)C(=O)O)cc1 (configuration not stated) [IBUPROFEN]	80.9%	89.5%	14.4 s	65.06%	0.9	
O=C1OC(c2ccc(Cl)cc2)=C/C1=C\c1ccc(F)cc1	41.3%	70.4%	12.9 s	50.6%	0.4	0.329 nmol/mg protein
O=C1OC(c2ccc(Cl)cc2)=C/C1=C\c1ccccc1Cl	62.7%	81.5%	12.69 s	53.01%	0.2	0.494 nmol/mg protein
O=C1OC(c2ccc(Cl)cc2)=C/C1=C\c1ccc([N+](=O)[O-])cc1	4%	36%			0.4	0.549 nmol/mg protein
O=C1/C(=C/c2ccccc2)C=C(c2ccc(Cl)cc2)N1Cc1ccccc1	24%	37%			0.6	0.605 nmol/mg protein
COc1ccc(/C=C2\C=C(c3ccc(Cl)cc3)OC2=O)cc1	4%	32.3%			0.5	0.545 nmol/mg protein
O=C1/C(=C/c2ccc(Cl)cc2)C=C(c2ccc(Cl)cc2)N1Cc1ccccc1	58.7%	88.9%	11.55 s	57.83%	0.1	0.31 nmol/mg protein
O=C1OC(c2ccc(Cl)cc2)=C/C1=C\c1ccc(Cl)cc1Cl	53.3%	72.6%	11.86 s	49.39%	0.1	0.388 nmol/mg protein
O=C1OC(c2ccc(Cl)cc2)=C/C1=C\c1ccccc1	18.9%	36%			0.9	0.522 nmol/mg protein
COc1cc(/C=C2\C=C(c3ccc(Cl)cc3)N(Cc3ccccc3)C2=O)ccc1O	36%	42%			0.5	0.558 nmol/mg protein
COc1cc(/C=C2\C=C(c3ccc(Cl)cc3)OC2=O)ccc1OC(C)=O	24%	37%			0.3	0.597 nmol/mg protein
COc1ccc(/C=C2\C=C(c3ccc(Cl)cc3)OC2=O)cc1OC	9.33%	36%			0.3	0.533 nmol/mg protein
